From the EternaBench riboswitch data

Test system: MS2 coat protein
Assay: apparent Kd, MS2 coat protein; higher = weaker binding; RNA-MaP array
Outline: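 With or without input ligand, designed RNAs transcribed on an Illumina sequencing chip from sequenced DNA templates were incubated at room temperature with fluorescently labeled MS2 coat protein at 1.5 nM to 3 μM. The buffer was Tris-HCl pH 7.5 with KCl, MgCl2, BSA, DTT, tRNA and Tween20, and incubation ran 0.8–1.5 h at the lowest and 10–20 min at the highest concentrations. Apparent Kd is reported as the median of fits to binding curves from individual clusters. Designs measured on fewer than 10 clusters are not included.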

[1] = designed as: ON switch for flavin mononucleotide, no ligand
[2] = ligand present: flavin mononucleotide, designed as: ON switch for flavin mononucleotide
[3] = designed as: OFF switch for tryptophan, no ligand
[4] = ligand present: tryptophan, designed as: OFF switch for tryptophan
[5] = designed as: OFF switch for flavin mononucleotide, no ligand
[6] = ligand present: flavin mononucleotide, designed as: OFF switch for flavin mononucleotide
[7] = designed as: ON switch for theophylline, no ligand
[8] = ligand present: theophylline, designed as: ON switch for theophylline

Row | Sequence | apparent Kd [5] [µM] | apparent Kd [6] [µM] | also measured
1 | GUGAUACAUGAGGAUCACCCAUGUUAAGGUCUUGCAGGAUAUCCAGAACUCGAGAUAGAUGGAGAAGGGCAUGCAU |  |  | apparent Kd [1]: 0.0126 µM; apparent Kd [2]: 0.00976 µM
2 | UUGGCACGGACGGCCGCCACUCUUUCACAUGAGGAUCACCCAUGUUAUCUAGUCCUCAGCAGAAAGAGGACCGGGUCGGAGUUGG |  |  | apparent Kd [3]: 0.126 µM; apparent Kd [4]: 0.122 µM
3 | AAAAUUCUAGUGAGGAUAUGGUACGUUGUAGUAAGCCAGAAGGCACAUGAGGAUCACCCAUGUAUAAUGGACGA | 0.0311 | 0.148 | 
4 | CCACUACAUGAGGAUCACCCAUGUCAGGAUAUCAACCACGCCUCUCCUUGGACGUAGAUGAGAAGGGACGUGGG | 0.0167 | 0.0282 | 
5 | CAGUAAGUAGGAUAUGUAUCAAGCUACAUGAGGAUCACCCAUGUGAACCCUAACAGCUGAACAGAAGGACUGUGUG | 0.156 | 0.198 | 
6 | AUCACCUUCAAGAAGGUCCCAUACAUGAGGAUCACCCAUGUAAACAAAAUAAUAUGAAAUAAAAGGAAGGAUAUUGAACCAUGA |  |  | apparent Kd [1]: 0.0551 µM; apparent Kd [2]: 0.0303 µM
7 | AUACCAACGGUCAGGAUAUAGGUAACAAGGAAAGACUAGAAGGGACAUGAGGAUCACCCAUGUUUUAACAUGAU | 0.00728 | 0.00689 | 
8 | CGGCGGGACUCACAUGAGGAUCACCCAUGUUUAAAGGGUCAAAAGGAUAUGAAAACAGCAAGUAAUCAGAAGGUUUACCUAGUG | 0.0145 | 0.0158 | 
9 | GCAUUAGGGUAAGGAUAUUGAAUUAAACAUGGCAAAGUAAUUUUUGACAUGAGGAUCACCCAUGUCAAGAAGGUACUCAUUCAU | 0.00608 | 0.00574 | 
10 | UACUCAAGAGUAAGGAUAUAGAACCAAAUAGCGGACUAGAAGGUACAUGAGGAUCACCCAUGUCAAAGACAGAA | 0.00744 | 0.00719 | 
11 | AUGGAACAUGAGGAUCACCCAUGUGAUGAUACCAGAUUAACGCUUAUCCCUUGGCAGCAUGUCCGCCCUCAACCUGUGGCGUAUU |  |  | apparent Kd [7]: 0.0222 µM; apparent Kd [8]: 0.0261 µM
12 | UAGUAACAUGAGGAUCACCCAUGUCCGGAUACCAGACAUAUACCAGUCCCUUGGCAGCCGCCAGUUAAAAUCUAACACAAAAGUU |  |  | apparent Kd [7]: 0.0462 µM; apparent Kd [8]: 0.0215 µM
13 | CGCCGUGAUUAGAAGGGUGGUGGGAAUCUUAUCACAGGAUAUAAAUAGGGCCGCUACAUGAGGAUCACCCAUGUCCUCCGGUCA | 0.2 | 0.165 | 
14 | GCCAGCAGUACAUGAGGAUCACCCAUGUCCCUUGUACUUUUAUAGGAUAUACGAGUGGCUACCAUGUAGAAGGAUAGAAUUGUC | 0.932 | 0.606 | 
15 | AUUAACUGGUAAGAUACCAGAGUCGGGAUCUACAUGAGGAUCACCCAUGUUCUAAAGUCGCUCCCUUGGCAGCUUCAAUGAGUCG |  |  | apparent Kd [7]: 0.0353 µM; apparent Kd [8]: 0.036 µM
16 | UUACAACAUGAGGAUCACCCAUGUUAGGAUAUACGAGGGACAGCGCGGUUAUAUCCCUGUAGAAGGAACACGGG | 0.0396 | 0.0476 | 
17 | AAUAAGAAAGGAUAUACAGAGGAUAAACUAAUAAAUAAAGGACAUGAGGAUCACCCAUGUAGAAGGUUCAAAAU | 0.0119 | 0.0117 | 
18 | UGACACAUGAGGAUCACCCAUGUUGGGUAAUGUUAACGUACAAGAAGGGCAGCCGGCCGGACGUUGCAGGAUAUUGUAGCGCGA | 0.0417 | 0.0311 | 
19 | UAGAAAUCCUUGCAGGAUAUGUUGGAGUCUACAUGAGGAUCACCCAUGUUUAGUAGCAGGCGACGACAGAAGGGCAAUCUCAUGAU |  |  | apparent Kd [1]: 0.0236 µM; apparent Kd [2]: 0.00918 µM
20 | UGCGGCGAAGGAUAUUGACCAAAACACAUGAGGAUCACCCAUGUACUCAUAACAUGCUAACAAGAAGGUCGCGUAA | 0.0159 | 0.0138 | 
21 | CAACCACACAUAAGGCAAGGACAUGAGGAUCACCCAUGUGGUAGAAGGCAUCCUAAUGCGGACGAUGAGGAUAUACGACGUGCA | 0.0755 | 0.05 | 
22 | AUAAAACUAAUACAUGAGGAUCACCCAUGUGAAACACAUACGAGAAGGGCGACAGUCUCAUACACGCAGGAUAUCGGCUAAACG |  |  | apparent Kd [1]: 0.0108 µM; apparent Kd [2]: 0.00995 µM
23 | AAGACGGUUCAGAAGGUCUCUAAGCAGGUUACAGAAGGAUAUGAUGCGGACACAUGAGGAUCACCCAUGUUCUAGGGUACCCUA |  |  | apparent Kd [1]: 0.0221 µM; apparent Kd [2]: 0.019 µM
24 | AUGGAACAUGAGGAUCACCCAUGUUAGGAUAUCGGCGAAGGGAGUUUUAUACUCACUGCGAGAAGGAACGUGAC | 0.0252 | 0.0187 | 

Row | Sequence | apparent Kd [5] [µM] | apparent Kd [6] [µM] | also measured
25 | AGAUUUUGCCAAGGAUAUUCGAUGCAUCAUGACAUGAGGAUCACCCAUGUAUAACGACUUGGGCUGAAGAAGGUGGACCAAGCU | 0.0118 | 0.012 | 
26 | GAACCGUUUGAGAAGGUACACAUUCAGGUCGGUACUGGACAUGAGGAUCACCCAUGUGCCGGUGGUAAGGAUAUCAGAUGAGCU | 0.0105 | 0.0104 | 
27 | CGGUCCACUGAGAAGGCUCACUCCAUGCCGAGGAGAGGAUAUCAAACCUAUAUUGCACGCAGCGAACAUGAGGAUCACCCAUGU |  |  | apparent Kd [1]: 0.011 µM; apparent Kd [2]: 0.00873 µM
28 | GGGCGACUAGGAUAUACAGGAAGUUAAUGAGUGUCAAAGAAACAUGAGGAUCACCCAUGUAGAAGGAGUGCUAU | 0.0112 | 0.0126 | 
29 | GAUCUGUGAGGAUAUUGUUAGAGCAUUCAACCAUCGAAUGCCAAGAAGGCACAUGAGGAUCACCCAUGUAGACA | 0.0079 | 0.0104 | 
30 | UUAUAUUCUCAAUCGCCAUGUGCUUUAGAUACCAGUCUGAUAAAUGACCCUUGGCAGCUAGAGACAUGAGGAUCACCCAUGUCUU |  |  | apparent Kd (designed as: OFF switch for theophylline, no ligand): 0.0106 µM; apparent Kd (ligand present: theophylline, designed as: OFF switch for theophylline): 0.0298 µM
31 | CUUAAGUGAGGAUAUCGUGGGACUACAUUAAUGAGAAUCAGCGAGAAGGCACAUGAGGAUCACCCAUGUGGUAA | 0.0186 | 0.0762 | 
32 | GUCCUACAUGAGGAUCACCCAUGUGGUCGUGGUAUAGGAUAUUAGGACUUUGUAAUCAGUUAAGAAGGAUAUCACU |  |  | apparent Kd [1]: 0.0601 µM; apparent Kd [2]: 0.0174 µM
33 | GUAUAUACAUAGGAUAUGUCGGCCGGUUAUGCAACAGAAGGAUGUACAUGAGGAUCACCCAUGUCAAUUGGGAG | 0.0746 | 0.22 | 
34 | GGAGGCCUUAGGGAUACCAGCUAAGUUGAGUACAUGAGGAUCACCCAUGUGUUCCCAGAGAGCCCUUGGCAGCCCUCAUCCGUUC |  |  | apparent Kd [7]: 0.0116 µM; apparent Kd [8]: 0.0108 µM
35 | UCUCAUCAGUAGAAGGGCAGACCCUAACAAGGUGCAGGAUAUACUCUAAGUCCUACAUGAGGAUCACCCAUGUCAUAUAUCGGG | 0.323 | 0.196 | 
36 | UAGAAACUCGUAAGGAUAUCCGAAGAGAAAAUGAGGGAGAAGGUACAUGAGGAUCACCCAUGUAUGAAAUGGAC | 0.00764 | 0.00798 | 
37 | GAGUACUGGUUAGGGAGAAAUACAUGAGGAUCACCCAUGUCCAGAAGGAUUCAGUAAGUGCCGGAAUAGGAUAUGGAACUAAAA |  |  | apparent Kd [1]: 0.246 µM; apparent Kd [2]: 0.105 µM
38 | UAAGGACUUAUAGGAUAUGCAAACAUGAGGAUCACCCAUGUGAACCACGAAAUGACGCAGAAUAAGCAGAAGGAUAGUACGUAC |  |  | apparent Kd [1]: 0.0327 µM; apparent Kd [2]: 0.0255 µM
39 | AGGUGCAUCAAGAAGGAUGACAUGAGGAUCACCCAUGUACAAAAGGCGCGAUUUACAAAUCGUACAUAGGAUAUUGUGCAUGUU |  |  | apparent Kd [1]: 0.0713 µM; apparent Kd [2]: 0.0246 µM
40 | AAUGGACGAGGAUAUACAUGAGGAUCACCCAUGUCACAGUGGGCUCACCGUUCGGGUAGUAGAAGGCGUUUCUA | 0.107 | 0.282 | 
41 | UAGAUCCCAGUCAGGAUAUCCAGGGAGAAUAGGAGGGAGAAGGGACAUGAGGAUCACCCAUGUAUGCGACUACC | 0.00791 | 0.00892 | 
42 | AGACAUGAGGAUCACCCAUGUUUGUGUAUCUGACCGCGCACUAGAAGGGAUUGGACAACUUACUAUCAGGAUAUAGACAACGGU |  |  | apparent Kd [1]: 0.0084 µM; apparent Kd [2]: 0.00695 µM
43 | UUCCUGAAAGGAUAUACCUGGCCCGUGAACUGGAUAAAAGCACAUGAGGAUCACCCAUGUAGAAGGUUCGAUUA | 0.00714 | 0.00702 | 
44 | AGCUCGACUCGCAGCUGGAUGCCCGCUUGCCGAGGACCGGUACGGCCGCCACUCGUCACUCGACAUGAGGAUCACCCAUGUGAUA |  |  | apparent Kd [3]: 0.0883 µM; apparent Kd [4]: 0.0456 µM
45 | UUUACGAACGUGGAAAUACAUGAGGAUCACCCAUGUCAAUUGUAGGAUAUCCGGCUCAAAGAAAUGGAGAAGGACAACGACUCC |  |  | apparent Kd [1]: 0.0134 µM; apparent Kd [2]: 0.0127 µM
46 | CUCCUACAUGAGGAUCACCCAUGUGAGGAUAUCUCCCAGUGGGAAUAGUUUCCAUGGAAGAGAAGGCACAGUGA | 0.0244 | 0.0309 | 
47 | UCUGGUUGAGGAUAUACAUGAGGAUCACCCAUGUCACCUAGCAAAGUAGAGAGUAAGUGUAGAAGGCAACCUUU | 0.0156 | 0.0189 | 
48 | UAGGUUAGGUAGAAGGGCAAGUAAUUCCACAUGAGGAUCACCCAUGUUCCUGUUUGGGAGGCUGUGCAGGAUAUACGAAAAUAA | 0.117 | 0.153 | 
